Measured values from different studies.
Lines come from different studies, so protocols differ.
Organism: Acinetobacter baumannii
Effect on: microbial growth

| Structure (SMILES) | method | strain | time | notes | MIC |
| --- | --- | --- | --- | --- | --- |
| CN[C@@H]1[C@H](O[C@H]2[C@H](O[C@H]3[C@H](O)[C@@H](O)[C@H](N=C(N)N)[C@@H](O)[C@@H]3N=C(N)N)O[C@@H](C)[C@]2(O)C=O)O[C@@H](CO)[C@H](O)[C@H]1O |  | ATCC19606 |  |  | > 2000 µg/mL |
| O=C(O)c1ccc(-n2cc(/C=N/Nc3cccc(Br)c3)c(-c3ccc(F)cc3)n2)cc1 |  | ATCCBAA1605 |  |  | 12.5 µg/mL |
| CC(C)(O/N=C(\C(=O)N[C@@H]1C(=O)N2C(C(=O)[O-])=C(C[n+]3ccccc3)CS[C@H]12)c1csc(N)n1)C(=O)O | broth dilution | ATCC19606 |  |  | 4 µg/mL |
| N=C(N)c1ccc(OCc2cc(COc3ccc(C(=N)N)cc3)cc(-c3ccccc3)c2)cc1 | broth dilution | ATCC17978 |  |  | > 200 µg/mL |
| C[C@@H](O)[C@H]1C(=O)N2C(C(=O)O)=C(S[C@@H]3CN[C@H](C(=O)N(C)C)C3)[C@H](C)[C@H]12 |  |  |  | clinical isolate | 128 µg/mL |
| CCCCCCC/C=C/C(=O)N1C(=O)/C(=C(\O)C2CCNCC2)C(=O)C1CC(C)C (centres unmarked) |  | ATCC19606 |  |  | 50 µg/mL |
| CCn1cc(C(=O)O)c(=O)c2cc(F)c(N3CCNCC3)cc21 | broth dilution | BAA747 |  |  | 16 µM |
| CC(C)CCNc1nc(Cl)c2c(c1O)C(=O)C1=C(O)[C@]3(O)C(=O)C(C(N)=O)=C(O)[C@@H](N(C)C)[C@@H]3C[C@@H]1C2.Cl.Cl.Cl | broth dilution | ATCC19606 |  |  | 4 µg/mL |
| NC[C@H]1O[C@H](O[C@H]2[C@H](O)[C@@H](O[C@H]3O[C@H](CO)[C@@H](O)[C@H](N)[C@H]3O)[C@H](N)C[C@@H]2N)[C@H](N)C[C@@H]1O | broth dilution |  |  |  | 2.6 µM |
| CNc1cccc2c(O)c3c(cc12)C[C@H]1C[C@H]2[C@H](N(C)C)C(O)=C(C(N)=O)C(=O)[C@@]2(O)C(O)=C1C3=O | broth dilution | ATCC19606 |  |  | > 32 µg/mL |
| N=C(N)NN=Cc1ccc(OC/C=C\COc2ccc(C=NNC(=N)N)cc2)cc1 |  | ATCC19606 | 16 h |  | ≤ 51 µg/mL |
| CO[C@@H](C(N)=O)[C@H](NC(=O)c1ccc(NC(=O)c2ccc(C#N)cc2)cc1)C(=O)Nc1ccc(C(=O)Nc2ccc(C(=O)Nc3ccc(C(=O)O)cc3)c(O)c2OC(C)C)cc1 |  | DSM30008 |  |  | 1 µg/mL |
| CCCCCCC/C=C/C(=O)N1C(=O)/C(=C(\O)c2ccc(OCOCCOC)cc2)C(=O)C1CC(C)C (centres unmarked) |  | ATCC19606 |  |  | 200 µg/mL |
| CC(NCCCCOc1ccc(Cl)c(Cl)c1)c1cc2cc(Br)ccc2[nH]1 (centres unmarked) | broth dilution | ATCC19606 |  |  | 32 µg/mL |
| CNC(C)C1CCC(N)C(OC2C(N)CC(N)C(OC3OCC(C)(O)C(NC)C3O)C2O)O1 (centres unmarked) |  |  |  |  | 0.5 to 1 µg/mL |
| O=C(CCc1cc(O)c(O)c(O)c1)NCCCCCCCC[P+](c1ccccc1)(c1ccccc1)c1ccccc1.[Br-] | broth dilution | ATCC19606 | 18 h |  | > 32 µg/mL |
| CN(C)[C@@H]1C(O)=C(C(N)=O)C(=O)[C@@]2(O)C(O)=C3C(=O)c4c(O)c(N)nc(F)c4C[C@H]3C[C@@H]12.Cl.Cl | broth dilution | ATCC19606 |  |  | 0.5 µg/mL |
